A selection: hits, their analogues and other compounds. The true share with any hit is near 3.8%.
rCAG binder – binds r(CAG) RNA repeats | r(CAG) RNA repeat, TO-PRO-1 dye displacement fluorescence | inhibition, % at 3 µM | 1.3% of 370,000 active;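 active means inhibition above the plate cutoff, the mean of all test compounds on that plate plus 3 SD, cut at about 35% in these data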;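 further: 0% = DMSO alone and 100% = 100 µM mitoxantrone as full dye displacement; higher means more dye released from RNA so lower well fluorescence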
Exocytosis inh – lytic granule exocytosis inhibition | TALL-104 LAMP-1 surface exposure, flow cytometry; cells stimulated with thapsigargin and PMA | inhibition, % at 10 µM | 0.66% of 360,000 active | AID 651702;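 active means inhibition above about 55%, limit read from the data; inconclusive means no clear call, values can overlap the other calls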
T cell HTS – T cell immune modulators affecting CD8 T cell-vesicle binding; 2C CD8+ T cell-vesicle binding, flow cytometry; active compounds read low; response (vesicle binding), % at 7 µM; 0.068% of 330,000 active; AID 2052;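 active means response, share of CD8 T cells binding vesicles, and their 90th percentile fluorescence all below set limits, cut at about 80% in these data, passing the limit was not always enough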;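 further: values below 100% mean blocked vesicle binding to the CD8+ T cells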
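Incubation: binding step 1.5 h, 37 °C, antibody labelling 20 min, ice; system: murine 2C transgenic CD8+ T lymphocytes; technique: cytometric PE anti-B7-1 and Alexa647 anti-CD8 signals after 1% paraformaldehyde fixation; also added: QL9-charged Drosophila Ld/ICAM-1/B7-1 vesicles; control set: naked versus QL9-loaded vesicles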
V-ATPase pH – alters yeast V-ATPase proton transport. S. cerevisiae, pHLuorin cytosolic pH fluorescence. response, % at 10 µM. 0.37% of 350,000 active; in the data active means response mostly above about 7.3%, no sharp cut-off; inactive means mostly below about 5.4%; further: actives read high
MPTP inh – inhibitors of mitochondrial permeability transition pore; isolated mouse mitochondria, Ca2+ swelling absorbance, 30 min; 1.4% of 360,000 active; inhibition, % at 10 µM;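 active means inhibition of 50% or more, scaled per plate between neutral and stimulator controls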;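 further: 0% = DMSO wells given calcium and 100% = 1 mM EGTA wells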
B2AR ag – activates human beta-2 adrenergic receptor causing internalization; Am2.2-beta2AR cells, FAP receptor internalization, flow cytometry; response, % (concentration not given with the values); 0.43% of 340,000 active; AID 504454;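 active means response above a set limit, near 3 SD of response in nonfluorescent compounds, cut at about 42% in these data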
Target sequence (P07550 whole entry, looked up): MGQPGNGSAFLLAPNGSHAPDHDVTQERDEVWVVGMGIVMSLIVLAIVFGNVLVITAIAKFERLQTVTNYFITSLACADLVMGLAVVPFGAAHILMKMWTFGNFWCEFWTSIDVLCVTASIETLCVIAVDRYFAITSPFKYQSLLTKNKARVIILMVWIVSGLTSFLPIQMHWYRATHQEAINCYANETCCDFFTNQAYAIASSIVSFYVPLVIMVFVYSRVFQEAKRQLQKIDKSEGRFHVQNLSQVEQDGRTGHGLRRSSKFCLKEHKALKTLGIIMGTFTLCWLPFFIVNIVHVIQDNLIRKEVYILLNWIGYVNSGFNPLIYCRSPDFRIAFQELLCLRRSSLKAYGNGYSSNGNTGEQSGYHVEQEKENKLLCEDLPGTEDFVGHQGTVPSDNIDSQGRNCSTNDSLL
rCAG binder conf – r(CAG) RNA repeat binding, confirmation; inhibition, % at 3 µM; shares compounds with rCAG binder; 70% of 4,300 active; TO-PRO-1 dye displacement fluorescence;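 active means inhibition above a per-plate cutoff, the mean inhibition of sample wells plus 3 SD, cut at about 35% in these data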;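 further: loss of TO-PRO-1 fluorescence as compound displaces dye from 1x1 AA loop RNA; 0% = DMSO only wells and 100% = 100 µM mitoxantrone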
dCAG dye counter – counter-screen for rCAG RNA binders: DNA CAG dye complex inhibitors; shares compounds with rCAG binder; d(CAG) DNA oligo TO-PRO-1 dye displacement, fluorescence; inhibition, % at 3 µM; 94% of 4,300 active;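 active means inhibition above its plate's cutoff, the mean test-well inhibition plus 3 SD, cut at about 4.8% in these data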;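 further: 0% = DNA dye mix with DMSO and 100% = 100 µM mitoxantrone; hits displace the dye from DNA and so lower well fluorescence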
dCAG dye DR – counter-screen for rCAG binders: inhibitors of DNA CAG TO-PRO-1 complex. shares compounds with rCAG binder. DNA CAG/GTC duplex TO-PRO-1 dye displacement fluorescence. IC50, µM. 20% of 250 active. AID 686960; in the data active means IC50 below about 10 µM
* marks the source's active call; other numbers are inactive results; i = inactive; ? = inconclusive; nt = not tested or not shown.

SMILES	rCAG binder	Exocytosis inh	T cell HTS	V-ATPase pH	MPTP inh	B2AR ag	rCAG binder conf	dCAG dye counter	others
CCCCCCCCn1ccc(=N)cc1	2	8	624	-8	-1	7	nt	nt
O=C(Cc1c[nH]c2ccccc12)Nc1ccc(Nc2cccnc2)c(-c2ccc(OC(F)(F)F)cc2)c1	9	nt	nt	nt	nt	nt	nt	nt
CCCN(CCC)S(=O)(=O)c1ccc(C(=O)Nc2ccc(S(=O)(=O)Nc3nnc(CC)s3)cc2)cc1	80*	-9	186	0	0	5	84*	54*
COc1ccc(NS(=O)(=O)c2ccc(NC(=S)NC(=O)/C=C/c3ccccc3)cc2)nn1	40*	6	79	-1	5	8	51*	17*
COc1ccc(-n2c(SCC(=O)Nc3ccc4cn[nH]c4c3)nnc2-c2ccccc2)cc1	12	nt	nt	nt	nt	nt	nt	nt
CC(C)(Oc1ccc(Cl)cc1)C(=O)NC1=NN(c2ccccc2)C(=O)C1	74*	-4	206	4	9	18	27	12*
CN(C)S(=O)(=O)NCCNC(=O)c1cc(OCC(F)(F)F)ccc1OCC(F)(F)F	-10	0	205	-1	1	-6	nt	nt
CCOC(=O)N1CCN(C(=O)CNC(=O)c2nn(-c3ccc(OC)c(Cl)c3)c(=O)c3ccccc23)CC1	39*	7	380	-1	0	7	4	4
CCOC(=O)[C@]12CCCC=C1N(Cc1ccc(OC)cc1)C(=O)[C@@H]2CC(=O)NCCCCc1ccccc1	4	nt	nt	nt	nt	nt	nt	nt
O=C(OCc1cn(Cc2cccc(F)c2)nn1)N1CCOCC1	2	nt	nt	nt	nt	nt	nt	nt
Cc1ccc(Cc2nnc(SCC(=O)Nc3c(C)cccc3C)[nH]c2=O)cc1	15	10	307	-1	1	-1	nt	nt
Cc1ccc2[nH]c(=O)c(CN(CCc3ccccc3)C(c3nnnn3Cc3ccco3)C(C)C)cc2c1 (stereo not drawn)	37*	18	309	-2	2	24	12	8.1*
COc1ccc(Cn2c(O)c(/C=N/NC(=O)c3cccnc3)c3ccccc3c2=O)cc1	75*	-3	nt	-2	2	0	71*	33*	dCAG dye DR=i
O=C(c1ccc(NC(=O)C(c2ccccc2)c2ccccc2)cc1)c1ccc(C(=O)O)c(C(=O)O)c1	42*	7	314	-2	-2	-1	18	3
CCCOC(=O)c1ccc(Oc2cn[nH]c2-c2ccc(O)cc2O)cc1	5	20	437	0	44	13	nt	nt
COc1ccc2[nH]c(C(=O)O)c(NS(=O)(=O)c3ccc(C)cc3C)c2c1	49*	0	379	0	-1	6	24	4.9*
CC1(c2nnnn2-c2ccc(F)cc2)CCCC(=O)N1CCc1c[nH]c2ccccc12 (stereo not drawn)	4	nt	nt	nt	nt	nt	nt	nt
CCOC(=O)N1CCN(C(=O)C[C@H]2C[C@@]3(C(=O)OC)C(=C[C@H](C4CCCC4)O[C@@H]3C)N(Cc3cccc4ccccc34)C2=O)CC1	8	nt	nt	nt	nt	nt	nt	nt
Cc1ccc2nc(-c3ccc(NC(=O)COCC(=O)O)cc3)sc2c1	42*	2	308	-3	0	-7	34	8.3*
O=S1(=O)CC2c3ccccc3CCN2CN1Cc1ccc(F)cc1 (stereo not drawn)	0	nt	nt	nt	nt	nt	nt	nt
Cc1ccc(S(=O)(=O)Oc2cccc(/C=N/Nc3ccc(C(=O)O)cc3)c2)cc1	74*	-2	560	0	4	9	58*	17*
Cc1cccc(-c2nsc(SCC(=O)Nc3nccs3)n2)c1	-2	1	554	-4	2	8	nt	nt
N#C/C(=C\c1ccc(C(=O)O)cc1)c1nc2sc3c(c2c(=O)[nH]1)CCCC3	45*	0	nt	-3	1	11	55*	22*
COc1ccc(Nc2nc3ccccc3nc2NS(=O)(=O)c2ccc(NC(C)=O)cc2)cc1	80*	-1	307	-3	2	-4	60*	21*
CC(C)CN1C(=O)[C@@]2(CC(=O)N(C)C2c2ccccc2)c2cc(-n3cc(CCCC#N)nn3)ccc21 (stereo partly drawn)	-3	nt	nt	nt	nt	nt	nt	nt
SMILES	rCAG binder	Exocytosis inh	T cell HTS	V-ATPase pH	MPTP inh	B2AR ag	rCAG binder conf	dCAG dye counter	others
Cc1ccc(C(=O)NC(NC(=S)Nc2ccc(S(N)(=O)=O)cc2)C(Cl)(Cl)Cl)cc1 (stereo not drawn)	30	-3	291	-1	7	4	nt	nt
O=C(NCCc1ccccc1)OCc1cn(Cc2ccccc2F)nn1	1	nt	nt	nt	nt	nt	nt	nt
CCn1nc(NC(=O)c2ccccn2)c2cc3cccc(C)c3nc21	7	0	229	-2	-1	15	nt	nt
O=C(O)c1cccc(S(=O)(=O)Nc2cccc(S(=O)(=O)Nc3ccc(Br)cc3)c2)c1	31	-1	nt	6	-1	7	nt	nt
CC1=C(C)CC(C(=O)Nc2nc(-c3ccc(C)cc3C)c(C)s2)C(C(=O)O)C1 (stereo not drawn)	54*	1	306	-2	28	13	56*	23*	dCAG dye DR=>30
N#Cc1c(-c2cccs2)nc(SCC(=O)c2cccs2)[nH]c1=O	79*	-3	211	0	2	7	65*	29*
CCn1c(=N)n(CC(=O)c2ccc(Br)s2)c2ccccc21	15	-1	256	0	0	-4	nt	nt
O=C(NCC1([N+](=O)[O-])CN(C(=O)c2ccccc2)CN(C(=O)c2ccccc2)C1)c1ccccc1	3	2	i	1	-3	1	nt	nt
O=C(CSc1nnnn1-c1cccc2ccccc12)NC(C(=O)O)(c1ccccc1)c1ccccc1	46*	0	452	1	2	6	36*	10*
COc1ccccc1/C=C/C=N/n1c(-c2cc(-c3ccccc3)n[nH]2)n[nH]c1=S	44*	3	346	4	5	2	63*	25*
N#Cc1c(-c2ccc(F)cc2)cc(-c2cccs2)nc1SCC(=O)O	56*	-20	301	3	2	10	45*	14*
Cc1ccc2oc(C(=O)Nc3ccc(S(=O)(=O)Nc4onc(C)c4C)cc3)c(C)c2c1	13	2	0	4	-1	4	nt	nt
CC(/C=C1\SC(=S)N(NS(=O)(=O)c2ccccc2)C1=O)=C\c1ccccc1	74*	2	377	1	37	13	87*	54*
CCn1c(-c2cccs2)nc2ccccc21	0	-2	296	0	1	0	nt	nt
Cc1ccc(S(=O)(=O)N(CC(=O)Nc2ccccc2C(=O)O)c2ccccc2)cc1	41*	-2	169	-1	-1	-5	34	8.4*
N#C/C(=C/c1ccco1)C(N)=S	7	-3	298	-5	-1	1	nt	nt
